In paper PMC10237622 (Structure (London, England : 1993), 2023):

Columns and labels:
[1] = test system: CSP peptides Pep-II through Pep-IV; experiment: BLI free energies of binding, peptides Pep-II through Pep-IV versus Pep-I; design: species or system Plasmodium falciparum; details: Pep-II though Pep-IV after subtraction of Pep-I
Summary of the method: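 Free energy of binding was calculated from each experimental KD. The Pep-I value was subtracted from Pep-II through Pep-IV to isolate added binding energy from multivalent and homotypic interactions.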

[2] = test system: peptides Pep-I through Pep-IV; experiment: Reverse-format BLI, immobilized L9 IgG dipped into peptide; type: binding, Plasmodium falciparum; details: IgG (5 ug/mL) immobilized on AHC biosensors to 0.1 nm, dipped into varying peptide concentrations, 30°C
[3] = test system: CSP peptide Pep-I (1 NPNV; 0 NPNA); experiment: Biolayer interferometry; type: binding, Plasmodium falciparum; details: IgG versus Fab
Summary of the method: (§1)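 Streptavidin biosensors were loaded with biotinylated CSP peptide at 0.1 ug/mL in PBS + 1% BSA. Loading times were shortened per peptide (45, 30, 15, 3 s) to keep density below 0.01 nm. After a 60 s baseline, Fab (2000–2.7 nM), IgG (1000–1.3 nM) or IgM (100–0.1 nM) associated for 240–300 s, then dissociated 1200 s, at 30°C with agitation. Curves were drift-corrected against a loaded sensor in PBS and fitted globally to a 1:1 Langmuir model.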

[4] = target: CSP peptide Pep-IV (3 NPNV; 1 NPNA); experiment: Biolayer interferometry; type: binding, Plasmodium falciparum
[5] = test system: CSP peptide Pep-II (1 NPNV; 1 NPNA); experiment: Biolayer interferometry; type: binding, Plasmodium falciparum
Summary of the method: as §1

[6] = test system: CSP peptide Pep-III (2 NPNV; 0 NPNA); experiment: Biolayer interferometry; type: binding, Plasmodium falciparum

Row | Substance | increase in affinity, Fab/IgG/IgM context compared (in words) [1] | affinity, reverse format (in words) [2] | on-rate, fold higher than Fab [3] [fold] | decrease in KD (in words) ([4]; L9 IgG, Pep-IV versus Pep-I) | affinity (in words) ([4]; Pep-IV (3 NPNV; 1 NPNA)) | increase in affinity (free energy of binding ΔG minus ΔG of Pep-I) ([5]; L9 IgG, homotypic and less preferred NPNA with two L9s (Pep-II), calculated from KD) [kcal/mol] | affinity, fold higher than to Pep-I ([5]; Pep-II versus Pep-I) | increase in affinity (free energy of binding ΔG minus ΔG of Pep-I) ([6]; L9 IgG, homotypic and preferred NPNV with two L9s (Pep-III), calculated from KD) [kcal/mol] | affinity, fold higher than to Pep-II ([6]; Pep-III versus Pep-II)
1 | IgM: L9 IgM, produced in house | lowest in the IgM context |  |  |  |  |  |  |  | 
2 | L9 IgG: L9 IgG, produced in house | greatest in the IgG context | comparable affinities to peptides Pep-I through Pep-IV | 25 | over two orders of magnitude | substantially higher affinity | -1.1 | ~ 6 fold | -2.2 | ~ 6 fold
